How the values were obtained:
Conditions in all cases: in vivo
Rattus norvegicus [1] = experiment: AUC(0 to t) as total radioactivity in male Sprague-Dawley rat plasma at 10 mg/kg, po administered as single dose via gavage by LC-MS/MS analysis; format: ADME, organism-based; set-up: dose 10 mg/kg, dosed compound name [14C]lixivaptan, route oral
Method in brief: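 Jugular-cannulated Sprague-Dawley rats (5/gender) were fasted 18 h and gavaged once with 10 mg/kg [14C]lixivaptan suspended in water/pluronic F68. K2EDTA blood was taken at 0.25–168 h, with donor blood replaced from 1 h on. Total radioactivity was read by LSC (ng-equiv/ml) and parent by validated LC-MS/MS. Noncompartmental Cmax, log-linear kel and trapezoidal AUC followed.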

[2] = Drug recovery in urine of human at […], po administered as single dose measured after 168 hrs by liquid scintillation counting; format: ADME, organism-based; set-up: dosed compound name [14C]lixivaptan, route oral
Method in brief: (§1)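 Healthy male volunteers given single oral 100 mg (200 µCi) [14C]drug capsules after ≥10 h fast. Urine at 0-4, 4-8, 8-12, 12-24 h then 24-h intervals; feces as passed, to 168 h. Urine LSC; feces homogenized in water, combusted, LSC; % of dose.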

[3] = Drug recovery in feces of human at […], po administered as single dose measured after 168 hrs by liquid scintillation counting; format: ADME, organism-based; set-up: dosed compound name [14C]lixivaptan, route oral; method in brief: as §1
[4] = Drug recovery in urine of male Sprague-Dawley rat at 10 mg/kg, po administered as single dose via gavage measured after 168 hrs by liquid scintillation counting; format: ADME, organism-based; set-up: dose 10 mg/kg, dosed compound name [14C]lixivaptan, route oral
Method in brief: (§2)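 Intact SD rats (3/gender) dosed by gavage with [14C]drug 10 mg/kg (10 ml/kg, pluronic F68/water), housed in metabolism cages; urine and feces at 0-8, 8-24 h, then every 24 h to 7 days. Urine counted by LSC; feces homogenized 20% w/w in water, combusted, trapped CO2 counted; cage wash/debris included; % of dose.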

Rattus norvegicus [5] = experiment: Total Drug recovery in male Sprague-Dawley rat at 10 mg/kg, po administered as single dose via gavage measured after 168 hrs by liquid scintillation counting; format: ADME, organism-based; set-up: dose 10 mg/kg, dosed compound name [14C]lixivaptan, route oral
Method in brief: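 Intact rats, 3/gender, given [14C]drug as a suspension in deionized water with pluronic F68 (10 ml/kg, ~29.8 μCi/mg), fasted 18 h before dosing, fed 4 h after. Urine and feces collected at 0-8, 8-24 h, then every 24 h for 7 days. Feces homogenized, combusted and counted; urine counted by LSC in duplicate. Recovery is % of dose, including cage wash/debris.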

[6] = Drug recovery in urine of female Sprague-Dawley rat at 10 mg/kg, po administered as single dose via gavage measured after 168 hrs by liquid scintillation counting; format: ADME, organism-based; set-up: dose 10 mg/kg, dosed compound name [14C]lixivaptan, route oral; method in brief: as §2
[7] = Drug recovery in feces of female Sprague-Dawley rat at 10 mg/kg, po administered as single dose via gavage measured after 168 hrs by liquid scintillation counting; format: ADME, organism-based; set-up: dose 10 mg/kg, dosed compound name [14C]lixivaptan, route oral; method in brief: as §2
Rattus norvegicus [8] = experiment: Total drug recovery in bile duct-cannulated male Sprague-Dawley rat at 10 mg/kg, po administered as single dose via gavage measured from 0 to 48 hrs by liquid scintillation counting; format: ADME, organism-based; set-up: dose 10 mg/kg, dosed compound name [14C]lixivaptan, route oral
Method in brief: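 Male BDC rats (n=5) given oral [14C]drug as a suspension in deionized water with pluronic F68 (10 ml/kg). Drinking water supplemented with bile salts, NaCl and KCl. Bile collected on wet ice at 0-4, 4-8, 8-24 and 24-48 h. Duplicate aliquots counted by LSC; recovery expressed as % of dose in bile.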

Homo sapiens [9] = experiment: AUC (0 to 24 hrs) in human at 100 mg, po administered as single dose; format: ADME, organism-based, Plasma; set-up: time < 24 hr, dose 100 mg, route oral, dosed compound name [14C]lixivaptan
Method in brief: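 Healthy young men fasted 10 h and took one oral dose of [14C]lixivaptan, 100 mg (200 µCi) as two capsules with water, eating 4 h later. Plasma from each subject at 0.5, 2, 4, 8, 12, 24 and 36 h was acetonitrile-extracted and profiled by C18 radio-HPLC (formic acid/acetonitrile gradient) with flow detection. Component concentrations were % of radioactivity × total plasma radioactivity, giving AUC0-24 in ng-equiv.h/ml.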

Homo sapiens [10] = experiment: Cmax as total radioactivity in human plasma at 100 mg, po administered as single dose by LC-MS/MS analysis; format: ADME, organism-based; set-up: dose 100 mg, route oral, dosed compound name [14C]lixivaptan
Method in brief: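 Fasted healthy males took one oral 100 mg (200 µCi) [14C]lixivaptan dose. Plasma was drawn from predose to 144 h. Total radioactivity was measured by LSC and converted to ng-equiv/ml via the dose specific activity; lixivaptan by validated LC-MS/MS. Noncompartmental analysis: Cmax observed; kel by log-linear regression; AUC0-t by linear trapezoid; extrapolation as Cest/kel.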

Canis familiaris [11] = experiment: AUC(0 to t) as total radioactivity in male beagle dog plasma at 10 mg/kg, po administered as single dose by LC-MS/MS analysis; format: ADME, organism-based, Canis lupus familiaris; set-up: dose 10 mg/kg, dosed compound name [14C]lixivaptan, route oral
Method in brief: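 Four male beagles were fasted 18 h and gavaged once with 10 mg/kg (2 ml/kg) [14C]lixivaptan as a 5.0 mg/ml water/pluronic F68 suspension. Jugular K2EDTA blood was sampled from 0.25 to 168 h. Plasma total radioactivity was counted by LSC as ng-equiv/ml and lixivaptan by validated LC-MS/MS. Noncompartmental Cmax, t1/2 and trapezoidal AUC were derived.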

Homo sapiens [12] = experiment: Drug level in human plasma at 100 mg, po administered as single dose measured after 4 hrs by liquid scintillation counting; format: ADME, organism-based; set-up: dosed compound name [14C]lixivaptan
Method in brief: (§3)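 Healthy male volunteers fasted ≥10 h, given single oral 100 mg (200 µCi) [14C]drug as two 50-mg capsules with 250 ml water. Plasma (from ~50 ml blood) at 0.5, 2, 4, 8, 12, 24, 36 h, profiled per subject. Acetonitrile extraction, C18 radio-HPLC with 0.2% formic acid acetonitrile/water gradient, on-line radioactivity detection as % plasma radioactivity; ng-equiv/ml from % × total radioactivity.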

Homo sapiens [13] = experiment: Drug level in human plasma at 100 mg, po administered as single dose measured after 12 hrs by liquid scintillation counting; format: ADME, organism-based; set-up: dosed compound name [14C]lixivaptan; method in brief: as §3
Rattus norvegicus [14] = experiment: Drug level in female Sprague-Dawley rat plasma at 10 mg/kg, po administered as single dose via gavage measured after 1 hr by liquid scintillation counting; format: ADME, organism-based; set-up: dose 10 mg/kg, dosed compound name [14C]lixivaptan, route oral
Method in brief: (§4)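 Sprague-Dawley rats (9/gender) were fasted 18 h and gavaged once with [14C]lixivaptan at 10 mg/kg (10 ml/kg), about 29.8 µCi/mg, suspended in deionized water with pluronic F68. Plasma came by cardiac puncture under isoflurane at 1, 8 and 24 h (3/gender/time) and was extracted twice with 2 volumes of acetonitrile. C18 radio-HPLC with a flow scintillation detector gave percent of plasma radioactivity per peak.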

Rattus norvegicus [15] = experiment: Drug level in female Sprague-Dawley rat plasma at 10 mg/kg, po administered as single dose via gavage measured after 8 hrs by liquid scintillation counting; format: ADME, organism-based; set-up: dose 10 mg/kg, dosed compound name [14C]lixivaptan, route oral; method in brief: as §4
Canis familiaris [16] = experiment: Drug level in beagle dog plasma at 10 mg/kg, po administered as single dose measured after 2 hrs by liquid scintillation counting; format: ADME, organism-based, Canis lupus familiaris; set-up: dose 10 mg/kg, dosed compound name [14C]lixivaptan, route oral
Method in brief: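 Four male beagles fasted 18 h were gavaged once with [14C]lixivaptan at 10 mg/kg (2 ml/kg). The 5.0 mg/ml suspension was in deionized water with pluronic F68 (1.04 µCi/mg). Jugular K2EDTA plasma was taken at 2, 8 and 24 h and extracted twice with 2 volumes of acetonitrile. Profiling used C18 radio-HPLC (ammonium formate/acetonitrile gradient) with on-line flow scintillation detection. Each peak is reported as percent of plasma radioactivity.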

## Cc1ccc(F)cc1[14C](=O)Nc1ccc(C(=O)N2Cc3cccn3Cc3ccccc32)c(Cl)c1
Rattus norvegicus [1]
  AUCt: 65700 ng.Eq.hr/ml
[2]
  Radiolabel recovery: 20.5%
[3]
  Radiolabel recovery: 63.7%
[4]
  Radiolabel recovery: 5.77%
Rattus norvegicus [5]
  Radiolabel recovery: 99%
[6]
  Radiolabel recovery: 7.6%
[7]
  Radiolabel recovery: 92%
Rattus norvegicus [8]
  Radiolabel recovery: 65.4%
Homo sapiens [9]
  AUC: 1860 ng.Eq.hr/ml
Homo sapiens [10]
  Cmax: 1770 ngequiv/ml
Canis familiaris [11]
  AUCt: 82800 ng.Eq.hr/ml
Homo sapiens [12]
  Compound recovery: 8%
Homo sapiens [13]
  Compound recovery: 5.6%
Rattus norvegicus [14]
  Compound recovery: 29.9%
Rattus norvegicus [15]
  Compound recovery: 12.2%
Canis familiaris [16]
  Compound recovery: 21.2%

Reference: ChEMBL document CHEMBL3525987, “Assessment of exposure of metabolites in preclinical species and humans at steady state from the single-dose radiolabeled absorption, distribution, metabolism, and excretion studies: a case study” (Drug Metab Dispos, 2012)
